Most compounds without a hit are left out; they make up all but 7.2% or so of the library.
HEK293 NFkB inh: inhibitors of PMA/ionomycin-induced NF-kB reporter, primary screen, antigen receptor NF-kB inhibitor project, cell-based, HEK-293 luciferase reporter, luminescence; HEK-293 NF-kB luciferase reporter; inhibition, % at 3 µM; hit rate 0.21% among 62,000;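 active = inhibition above the mean of all tested compounds plus 3 SD, cut at about 40% in these data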
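System: NF-kB luciferase reporter HEK-293 cells | Replication: Single test | Control set: DMSO vs reference inhibitor | Evaluation: % inhibition | Schedule: 1 h pretreatment, 16 h stimulation, 37 °C | Probe or stimulus: PMA with ionomycin | Compound dosing: One dose, 3 µM | Detection: Luciferase luminescence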
M1 antagonist: antagonists of rat M1 muscarinic receptor; CHO-M1 cells, Fluo-4 calcium, ACh EC80 antagonist mode; stronger effect = lower value; B-score at 10 µM; hit rate 3.4% among 64,000;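 active = calcium fluorescence response, raw or row-and-column corrected B-score, differing from the plate sample mean either way at a set confidence level, mostly lower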
DAT uptake mod: changed hDAT dopamine uptake under cocaine IC80, either direction, primary screen, cocaine antagonist project, cell-based, LLC-PK1 hDAT, [14C]-dopamine uptake, MLSMR; AID 449768, 2010; Sodium-dependent dopamine transporter (Homo sapiens), Q01959; B-score at 10 µM; LLC-PK1 hDAT cells, [14C]-dopamine uptake with cocaine IC80; actives deviate in either direction; hit rate 1.3% among 110,000;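 active = Z score or B-score, a plate-position-corrected score, falls beyond the plate's 99.7% confidence bounds, in either direction; inactive = both scores lie inside the 99.7% bounds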
D1 mod: D1 CRE-luciferase signal change, two-sided – cell-based, HEK293 D1, dopamine EC30, D1 allosteric modulator project, primary screen | D(1A) dopamine receptor (Homo sapiens), P21728 | dopamine EC30 potentiation; actives deviate in either direction | B-score at 10 µM | hit rate 5.9% among 58,000;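 active = luminescence count or its row- and column-corrected plate score outside the 99.7% band of the plate's sample wells, on either side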
BAP1 inh: inhibitors of BAP1 deubiquitinase, primary screen, biochemical, Ub-AMC fluorescence, kinetic. Ubiquitin carboxyl-terminal hydrolase BAP1 (Homo sapiens), Q92560. recombinant BAP1, Ub-AMC hydrolysis fluorescence kinetic; stronger effect = lower value. calls only at 20 µM. hit rate 0.48% among 72,000. AID 436, 2006;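 active = activity remaining at or below 50% of control, provided the compound also passes the data quality filters; inactive = the rest, including low values that fail the filters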
Target sequence (Q92560 whole entry, looked up): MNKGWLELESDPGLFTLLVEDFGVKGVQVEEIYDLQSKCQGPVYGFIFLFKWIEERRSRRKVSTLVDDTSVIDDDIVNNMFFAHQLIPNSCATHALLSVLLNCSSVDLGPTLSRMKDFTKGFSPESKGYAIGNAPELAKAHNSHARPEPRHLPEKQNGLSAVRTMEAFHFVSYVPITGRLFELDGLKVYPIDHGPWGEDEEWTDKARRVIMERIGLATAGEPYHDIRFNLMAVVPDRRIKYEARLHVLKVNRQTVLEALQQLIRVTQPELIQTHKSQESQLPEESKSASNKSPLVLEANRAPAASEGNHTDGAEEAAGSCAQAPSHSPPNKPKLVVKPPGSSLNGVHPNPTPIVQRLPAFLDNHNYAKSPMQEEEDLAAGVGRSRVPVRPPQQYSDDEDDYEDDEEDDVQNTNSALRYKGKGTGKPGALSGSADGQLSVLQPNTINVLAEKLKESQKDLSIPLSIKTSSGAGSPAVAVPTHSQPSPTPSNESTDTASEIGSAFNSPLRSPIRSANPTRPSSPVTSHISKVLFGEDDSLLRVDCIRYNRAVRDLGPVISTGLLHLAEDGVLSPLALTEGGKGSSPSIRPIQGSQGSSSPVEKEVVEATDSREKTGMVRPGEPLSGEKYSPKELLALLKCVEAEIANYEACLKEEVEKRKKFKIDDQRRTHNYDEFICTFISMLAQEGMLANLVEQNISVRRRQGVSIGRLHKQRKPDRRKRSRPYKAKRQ
M1 ag: M1 muscarinic receptor agonists, primary screen, CHO-M1 cells, Fluo-4 calcium, agonist mode. Fluo-4 calcium fluorescence; stronger effect = higher value. B-score at 10 µM. hit rate 3% among 64,000;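 active = fluorescence rise, raw or as B-score row- and column-corrected plate score, outside the 99.7% band of its plate's samples, either direction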
M1 antag confirm: rat M1 muscarinic receptor antagonists, confirmation, CHO cells, Fluo-4 calcium, duplicate. shares compounds with M1 antagonist. ACh EC80 antagonism; stronger effect = lower value. calcium response (max-min fluorescence) at 10 µM. hit rate 43% among 1,700. AID 677, 2007;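 active = calcium response below the same-plate mean of wells given acetylcholine alone at its 80%-effect dose, minus 3 SD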
mGluR4 antag: human mGluR4 response to M1 antagonist hits, M1 allosteric modulator project, cell-based, antagonist mode, secondary assay 1; fluorescence response (max-min) at 10 µM; AID 678, 2007; CHO-mGluR4 calcium flux, Fluo-4 fluorescence, glutamate EC80; stronger effect = lower value; hit rate 0.9% among 1,700; shares compounds with M1 antagonist;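 active = fluorescence response below the plate's average for near-maximal glutamate wells, less 3 SD of those wells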;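 also: raw unnormalized fluorescence span taken in the window right after glutamate addition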
D1 mod confirm: D1 receptor positive allosteric modulators, retest, confirmation, cell-based, HEK293 D1, CRE-luciferase, duplicate. shares compounds with D1 mod. luminescence at 10 µM. hit rate 88% among 2,200. dopamine EC30 potentiation; stronger effect = higher value;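 active = luminescence in either of two replicates above the same-plate mean plus 3 SD of the low-dose dopamine control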
D1 ag no DA: D1 receptor agonism without dopamine, confirmation, mechanism study for D1 allosteric modulator project, cell-based, HEK293 D1, CRE-luciferase, secondary assay 1 | hit rate 0.8% among 1,900 | luminescence, no dopamine; stronger effect = higher value | shares compounds with D1 mod | luminescence at 10 µM | AID 646, 2007; in the data active = luminescence above about 3900
Isoprot counter: counter-screen for D1 modulators: isoproterenol response in HEK293 cells; shares compounds with D1 mod; HEK293 D1 CRE-luciferase, isoproterenol EC30 counter-screen; calls only at 10 µM; hit rate 63% among 2,200; AID 647;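 active = luminescence in either replicate above plate mean of wells with a partly effective reference agonist dose plus 3 SD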;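 also: isoproterenol raises cAMP through native beta-adrenoceptor Gs so signal bypasses D1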
Numbers stand for hits; 0 = inactive; - = not tested or not shown; + = active, no number.

SMILES	HEK293 NFkB inh	M1 antagonist	DAT uptake mod	D1 mod	BAP1 inh	M1 ag	D1 mod confirm	D1 ag no DA	Isoprot counter	others
CCC(=NCc1cccnc1)c1c(O)n(C2CCCCC2)c(=O)[nH]c1=O	0	0	0	15	0	0	9572	0	+
CC(=NCc1cccnc1)c1c(O)n(C2CCCCC2)c(=O)[nH]c1=O	0	0	0	6	-	0	9208	0	+
COC(=O)c1c(N)n(Cc2ccc(OC)cc2)c2nc3ccccc3nc12	0	0	0	7	-	0	8940	0	+
Cn1c(O)c(C(=O)c2ccccc2)c(=O)n(C)c1=O	0	0	0	8.4	0	0	0	0	0
NC1CC1c1ccccc1 (configuration not stated)	-	-	-	-	0	-	-	-	-
Cc1nc(-c2ccc(-c3ccc(C(=O)N4CCc5cc6c(cc54)C4(CCN(C)CC4)CO6)cc3)c(C)c2)no1	-	-	-	-	0	-	-	-	-
CC(=NCc1ccco1)c1c(O)n(Cc2ccccc2)c(=O)[nH]c1=O	0	0	0	4.5	0	0	10196	0	+
Cc1nn(Cc2ccccc2)c(C)c1C(=O)OCC(=O)Nc1ccccc1SCC#N	0	0	0	4.2	0	0	8752	-	+
O=C(Cc1ccc(Cl)c(Cl)c1)N1CCCCC1CN1CCCC1 (configuration not stated)	-	-	-	-	0	-	-	-	-
CCC(=O)c1c(O)n(C2CCCCCC2)c(=O)[nH]c1=O	0	0	0	0	0	0	-	-	-
CCCCc1nc2ccccc2c(=O)n1-c1ccccc1[N+](=O)[O-]	-	-	0	-	-	-	-	-	-
COCCOC(=O)c1c(N)n(Cc2ccc(OC)cc2)c2nc3ccccc3nc12	0	0	0	6.3	-	0	12708	0	+
CCOC(=O)c1c(C)n(Cc2ccco2)c2ccc(OC)cc12	0	0	0	3.9	0	0	0	0	0
CC(=NCCCN1CCCCC1)c1c(O)n(Cc2ccccc2)c(=O)[nH]c1=O	0	0	-	0	0	0	-	-	-
COC(=O)c1c(C)n(Cc2ccco2)c2ccc(O)cc12	-	-	0	-	-	-	-	-	-
CCOC(=O)c1cc2c(cn1)[nH]c1ccccc12	-	0	0	16	0	0	15472	0	+
O=c1[nH]c(=O)n(CCc2ccc(F)cc2)c(O)c1C=NCCCN1CCOCC1	0	0	0	12	0	0	0	0	0
Cc1[nH]c2c(C(F)(F)F)cccc2c1CCN	0	0	0	7.8	0	0	0	-	0
Cc1ccc(Cc2c(C)nc3nc(SCC(=O)N4CCC5(CC4)OCCO5)nn3c2C)cc1	-	-	0	-	-	-	-	-	-
COC(=O)C(O)(c1ccc(N(C)S(=O)(=O)c2ccccc2)cc1)C(F)(F)F (configuration not stated)	0	-11	0	-	0	0	-	-	-	M1 antag confirm=0;mGluR4 antag=0
Cc1nc2ncnn2c(C)c1CCC(=O)N1CCC2(CC1)OCCO2	0	0	0	2.8	0	0	0	0	0
CCC(=NCCCN(CC)CC)c1c(O)n(C2CCCCC2)c(=O)[nH]c1=O	0	0	0	0	0	0	-	-	-
CC(=NCc1cccnc1)c1c(O)n(-c2ccc(C)cc2)c(=O)[nH]c1=O	0	0	0	0	0	0	-	-	-
Cc1nc2cc(-c3ccccc3)nn2c(C)c1CCC(=O)N1CCC2(CC1)OCCO2	0	0	0	0	0	0	-	-	-
CCCCc1nc2ccccc2c(=O)n1-c1ccc(O)cc1	0	0	0	3.7	0	0	8012	0	+
SMILES	HEK293 NFkB inh	M1 antagonist	DAT uptake mod	D1 mod	BAP1 inh	M1 ag	D1 mod confirm	D1 ag no DA	Isoprot counter	others
FC(F)(F)c1ccc2c(c1)ncn2C1CCN(Cc2nnnn2C2CCCCC2)CC1	0	-14	0	0	0	0	-	-	-	M1 antag confirm=0;mGluR4 antag=0
Nc1ncnc2c1ncn2[C@@H]1O[C@H](COP(=O)(O)CP(=O)(O)OP(=O)(O)O)[C@H](O)C1O (some centres not stated)	-	-	-	-	0	-	-	-	-
Cc1nc2c(-c3ccc(F)cc3)c(C)nn2c(C)c1CCC(=O)N1CCC2(CC1)OCCO2	0	0	0	6.1	0	0	7792	0	+
CC(=NCCN1CCCCC1)c1c(O)n(Cc2ccccc2)c(=O)[nH]c1=O	0	-2.4	0	0	0	0	-	-	-	M1 antag confirm=0;mGluR4 antag=0
Oc1ccc2c3c1O[C@H]1[C@@H](O)CC[C@@]4(O)C(C2)N(CC2CCC2)CCC314 (some centres not stated)	-	-	-	-	0	-	-	-	-
CCC(=NCc1ccco1)c1c(O)n(C2CCCCC2)c(=O)[nH]c1=O	0	0	0	14	0	0	16640	0	+
CS(=N)(=O)CC[C@H](N)C(=O)O (some centres not stated)	-	-	-	-	0	-	-	-	-
NC(CP(=O)(O)O)C(=O)O (configuration not stated)	-	-	-	-	0	-	-	-	-
